Compounds with a hit are over-represented: about 1.5% of the library has one in this group of screens.
VLA-4 inh = inhibition in a human VLA-4 binding assay. AID 2557. 330,000 compounds, 0.2% hits. VLA-4 expressing cells, ligand binding flow cytometry. inhibition, % (about 7 µM as worked out from the volumes in the protocol). P13612; in the data active = inhibition above about 50%
Target sequence (P13612 whole entry, looked up): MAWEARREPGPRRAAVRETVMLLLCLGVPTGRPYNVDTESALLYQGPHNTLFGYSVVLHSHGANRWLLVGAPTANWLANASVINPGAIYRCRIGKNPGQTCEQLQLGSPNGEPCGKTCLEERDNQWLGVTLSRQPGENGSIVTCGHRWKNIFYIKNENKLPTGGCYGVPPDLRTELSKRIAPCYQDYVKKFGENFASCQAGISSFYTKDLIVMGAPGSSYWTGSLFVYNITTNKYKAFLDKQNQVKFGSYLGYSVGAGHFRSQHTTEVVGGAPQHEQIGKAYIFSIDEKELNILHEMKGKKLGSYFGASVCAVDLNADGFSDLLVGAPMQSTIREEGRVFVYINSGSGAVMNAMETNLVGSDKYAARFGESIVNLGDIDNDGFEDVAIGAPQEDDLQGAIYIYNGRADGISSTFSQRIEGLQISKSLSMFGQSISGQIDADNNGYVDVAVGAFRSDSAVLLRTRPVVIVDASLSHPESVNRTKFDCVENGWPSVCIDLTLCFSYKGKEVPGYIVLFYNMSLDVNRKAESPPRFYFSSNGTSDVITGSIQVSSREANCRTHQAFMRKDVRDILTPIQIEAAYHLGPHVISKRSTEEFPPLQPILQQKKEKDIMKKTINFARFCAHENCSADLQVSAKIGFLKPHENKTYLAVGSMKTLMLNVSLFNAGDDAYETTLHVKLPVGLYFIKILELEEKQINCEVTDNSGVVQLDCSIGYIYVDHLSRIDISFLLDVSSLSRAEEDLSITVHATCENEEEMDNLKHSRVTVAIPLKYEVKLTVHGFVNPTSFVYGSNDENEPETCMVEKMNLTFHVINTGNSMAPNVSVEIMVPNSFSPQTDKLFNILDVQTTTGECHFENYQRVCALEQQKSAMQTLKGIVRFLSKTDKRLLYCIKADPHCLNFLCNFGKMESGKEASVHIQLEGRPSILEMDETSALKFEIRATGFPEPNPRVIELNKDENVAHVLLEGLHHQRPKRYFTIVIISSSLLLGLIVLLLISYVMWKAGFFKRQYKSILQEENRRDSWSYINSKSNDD
CHT PAM = allosteric activators of human choline transporter CHT; Q9GZV3; CHT-expressing cells, membrane potential dye, choline EC20; stronger effect = higher value; LV-AA mutant CHT in HEK293 cells; B-score at 10 µM; 310,000 compounds, 0.49% hits;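 active = initial fluorescence not abnormally high and integrated response B-score, plate-corrected, over 3 SD above library mean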
CHT block = inhibits the human high affinity choline transporter. Q9GZV3. CHT-expressing cells, membrane potential dye, choline response; stronger effect = lower value. B-score at 10 µM. 310,000 compounds, 0.86% hits;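 active = B-score over 3 SD under the library average, and starting fluorescence ratio not unusually high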;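 note: choline stimulus applied at its EC90 after an EC20 pre-addition; B-score computed on integrated fluorescence ratio after choline addition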
T cell modulator = T cell immune modulators affecting CD8 T cell-vesicle binding. 2C CD8+ T cell-vesicle binding, flow cytometry; stronger effect = lower value. 330,000 compounds, 0.068% hits. response (vesicle binding), % at 7 µM;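 active = response, share of CD8 T cells binding vesicles, and their 90th percentile fluorescence all below set limits, cut at about 80% in these data, passing the limit was not always enough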;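 note: values below 100% mean blocked vesicle binding to the CD8+ T cells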
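Material: murine 2C transgenic CD8+ T lymphocytes / Also added: QL9-peptide-loaded Drosophila micro-vesicles bearing Ld, ICAM-1 and B7-1 / Schedule: binding step 1.5 h, 37 °C, antibody labelling 20 min, ice / Signal: flow cytometry, PE anti-B7-1 (FL2) versus Alexa647 anti-CD8 (FL8), PFA-fixed / Evaluation: percent CD8+ FL2 mean versus row control / Benchmarks: naked versus QL9-loaded vesicles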
CHT act confirm = confirmation of human choline transporter (CHT) activators; AID 504833; activation, % at 10 µM; 2,500 compounds, 91% hits; shares compounds with CHT PAM; CHT-expressing cells, membrane potential dye fluorescence (FDSS); % of choline EC20–EC90 response window; HEK293 expressing CHT LV-AA mutant; choline added at its EC20;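 active = primary screen active, with duplicate mean activation above negative control mean plus 3 SD, cut at about 11% in these data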
HEK293 MP dye = counter-screen for CHT activators: effect in parental HEK293 cells. ratio readout change at 10 µM, hits read low. 2,500 compounds, 62% hits. shares compounds with CHT PAM. AID 623908. membrane potential dye fluorescence (FDSS); measured after EC20 choline addition;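 active = duplicate-averaged ratio beyond 3 SD from buffer wells, up or down, though filed actives are nearly all decreases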
* = called active by the depositor; i = inactive; · = no result shown.

SMILES | VLA-4 inh | CHT PAM | CHT block | T cell modulator | CHT act confirm | HEK293 MP dye
CCOC(=O)Cn1c(C)cc(=O)c2cccc(C)c21 | -8 | i | i | 195 | 53* | -74*
O=C(C[n+]1cc(Br)cc(Br)c1)c1ccc(Cl)cc1 | -3 | i | i | 835 | · | ·
Cn1ncc(Br)c1C(=O)N1CCCC1 | -2 | i | i | 353 | · | ·
CC1CCN(c2oc(Cc3cccc4ccccc34)nc2C#N)CC1 | 10 | i | i | 176 | · | ·
C#CC[N+]1(CC#Cc2ccc(C#CC[N+]3(CC#C)CCOCC3)cc2)CCOCC1 | -1 | i | i | 156 | 38* | -41*
CCCSc1nc2cc(OC)c(OC)cc2c(=N)n1CCCN1CCOCC1 | -10 | 6.5* | i | 281 | 53* | -40*
COc1ccccc1N1CCN(CCCCNC(=O)c2ccc3ccccc3c2)CC1 | 43 | 7.6* | i | 651 | 36* | -21*
COc1ccc(C(CCNCc2ccc(OC)c(OC)c2)c2ccc(F)cc2)cc1 (centres undefined) | 10 | 7.4* | i | 214 | 28* | i
Cc1cc(C)c2c(n1)nn1c(N3CCN(c4ccccc4)CC3)cc(C)nc21 | -2 | i | i | 438 | · | ·
CCOC(=O)c1c(C)nc2sc3c(=O)n(-c4ccc(C(C)=O)cc4)nnc3c2c1-c1ccc(OC)cc1 | 18 | i | i | 263 | · | ·
C=CCn1c(SCC(=O)NCC2CCCO2)nnc1-c1ccncc1 (centres undefined) | -8 | · | · | 308 | · | ·
Cc1csc2c(NCCCN3CCOCC3)ncnc12 | 3 | i | i | 287 | 41* | -38*
CCOc1ccc(-c2nnc(-c3cccnc3)o2)cc1OCC | 0 | i | i | 669 | 32* | -27*
O=C(O)CC(NNC(=O)c1ccccc1)C(=O)Nc1cccc([N+](=O)[O-])c1 (centres undefined) | 6 | i | i | i | · | ·
Cc1nc2cc(NC(=O)N3CCCC3)ccc2n1C | 5 | 6.5* | i | 711 | 26* | -39*
Cc1nnsc1C(=O)NC1CCCc2c1cnn2-c1ccc(C(C)(C)C)cc1 (centres undefined) | -2 | i | i | 271 | · | ·
COc1cc(/C=C/C(=O)OCC(=O)NC2CCCCCCC2)ccc1O | 13 | · | · | 205 | · | ·
COC(=O)c1ccc(CSc2nc3ccccc3c(=O)n2-c2ccccc2)o1 | 7 | 8.6* | i | 320 | 19* | i
Cc1noc(C)c1CSc1nc2ccccc2c(=O)n1-c1ccc(F)cc1F | -7 | 11* | i | 164 | 10 | i
CC(C)(C)OC(=O)NCCc1nnc(SCC(N)=O)o1 | 18 | i | i | 342 | · | ·
CCc1cc(=O)oc2cc(C)cc(OC(C)C(=O)NCCN3CCOCC3)c12 (centres undefined) | 1 | i | i | 524 | · | ·
Cc1cc(OCC(=O)NC2CC(C)(C)NC(C)(C)C2)c2c(C)c(C)c(=O)oc2c1 | 5 | 9.2* | i | 113 | 49* | -48*
CC1=C(C(=O)OCc2ccccc2)C(c2ccccc2[N+](=O)[O-])NC(=O)N1C (centres undefined) | 17 | i | i | 161 | · | ·
Cn1c(=O)c(=O)n(C)c2cc(N3CCOCC3)c(NS(=O)(=O)c3ccc(Br)cc3)cc21 | 13 | 7.1* | i | 789 | 53* | -43*
CCN1CCN(CCNC(=O)c2ccc(/C=C3/Sc4ccccc4N(Cc4cccc(Cl)c4)C3=O)cc2)CC1 | -8 | i | i | 227 | 17* | -28*
SMILES | VLA-4 inh | CHT PAM | CHT block | T cell modulator | CHT act confirm | HEK293 MP dye
Cc1cc2c3c(ccc(C)c3n1)N=CN2c1ccccc1 | 2 | i | i | 143 | 49* | -60*
c1ccc2c(c1)N1CCN=C1N2CCN1CCCCC1 | 4 | 9.8* | i | 339 | 80* | -80*
N=c1c(C(=O)NC2CCCC2)cc2c(=O)n3ccccc3nc2n1CCN1CCOCC1 | 0 | i | i | 629 | 48* | -38*
COc1cc(C=NNC(=O)c2ccccc2NS(=O)(=O)c2cccs2)cc(OC)c1O | -5 | · | · | 153 | · | ·
CCCCn1nc2cc(C(=O)NCc3cc(C(F)(F)F)cc(C(F)(F)F)c3)ccc2c1OCC | -14 | i | i | 469 | · | ·
O=C(N=C1SC2CS(=O)(=O)CC2N1c1ccccc1Cl)C1CCCO1 (centres undefined) | 2 | i | i | 217 | · | ·
CC(C)N(CCNC(=O)c1cn(C)c2ccc(S(=O)(=O)N(C)C)cc2c1=O)Cc1ccccc1 | 1 | i | i | 120 | · | ·
Cc1ccc(N=C2NC(=O)CS2)cc1C | 8 | i | i | 286 | · | ·
Cc1ccc(-n2nc3c(c2NC(=O)c2ccco2)CS(=O)C3)cc1 (centres undefined) | 0 | i | i | 334 | · | ·
CC1CN(CC(=O)Nc2cccc(C(=O)Nc3cccc(C(F)(F)F)c3)c2)CC(C)O1 (centres undefined) | 5 | i | i | 572 | · | ·
COc1ccc(N/C(N)=N/c2nc(CSc3ccc(C)cc3)cc(=O)[nH]2)cc1 | 2 | i | i | 416 | · | ·
CC1(C)C(=O)Nc2ccccc2N1C(=O)COC(=O)c1ccc(Cl)c(S(=O)(=O)NCc2ccccc2)c1 | 4 | i | i | 323 | 12* | i
Cc1ccccc1/C=C/c1cccc[n+]1C | -1 | i | i | 178 | 45* | -55*
CC(CCc1ccccc1)NC(=O)c1ccc(-n2cncn2)c([N+](=O)[O-])c1 (centres undefined) | -8 | i | i | 307 | · | ·
CC1CCC(NC(=O)CCCn2sc3ccccc3c2=O)CC1 (centres undefined) | 12 | 8.7* | i | 235 | 27* | i
Cc1ccc(C(c2nnnn2C2CCCCC2)N(C)C2CCCCC2)cc1 (centres undefined) | 16 | i | i | 163 | 6 | i
CCCC(=O)Nc1ccc(Cl)c(NC(=O)c2ccc([N+](=O)[O-])cc2Cl)c1 | 13 | i | i | 218 | · | ·
C=C1CCN(Cc2ccccc2)S(=O)(=O)c2ccccc21 | 34 | 9* | i | 301 | 26* | i
Cc1c(N)c(=O)n(-c2ccccc2)n1C | 11 | i | i | 528 | · | ·
O=C(NC1CCCC1)C1CCN(C(=O)c2ccccc2Cl)CC1 | -2 | i | i | 248 | · | ·
COc1ccc(-c2csc(N3CCN(S(=O)(=O)c4ccc5c(c4)NC(=O)CO5)CC3)n2)cc1 | 4 | i | i | 392 | · | ·
C[C@H](NC(=O)C(c1ccccc1)c1ccccc1)c1ccccc1 | 6 | 7.9* | i | 158 | 6 | i
COc1cccc(C(=O)NCC(=O)N/N=C/c2ccc3c(c2)OCO3)c1 | 7 | i | i | 163 | · | ·
CCOc1ccc(-c2c[n+]3c(n2-c2ccccc2)CCCCC3)cc1 | 1 | 7.2* | i | 166 | 15* | i
Cc1cccc(NC(=O)COc2cccc3c2CCN(Cc2ccccc2)C3=O)c1C | 4 | i | i | 181 | · | ·
